According to ChEMBL document CHEMBL3745677, “Discovery of 6-(4-{[5-Cyclopropyl-3-(2,6-dichlorophenyl)isoxazol-4-yl]methoxy}piperidin-1-yl)-1-methyl-1H-indole-3-carboxylic Acid: A Novel FXR Agonist for the Treatment of Dyslipidemia” (J Med Chem, 2015):

Columns and labels:
[1] = AUC (0 to 24 hrs) in beagle dog at 1 mg/kg, iv by LC-MS/MS analysis; assay type: ADME, organism-based, Canis lupus familiaris; design: time < 24 hr, dose 1 mg/kg, route intravenous; conditions: in vivo
In short: (§1)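 Sprague Dawley rats, Beagle dogs and Cynomolgus monkeys were dosed IV at 1 mg/kg (rat, dog) or 0.91 mpk (monkey) in 5% Solutol/5% EtOH in saline. Oral/nasogastric dosing was 3 mpk in 1.0% CMC/0.25% PS80/0.05% antifoam in purified water. Samples were processed to plasma and analysed by LC-MS/MS; values are mean ± SD, N=2-3.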

Rattus norvegicus [2] = experiment: Antidyslipidemic activity in ZDF rat assessed as HDL level at 30 mg/kg for 9 days by FPLC analysis (reference value: 48.3 mg/dL); assay type: functional, Zucker
[3] = Cmax in Sprague-Dawley rat at 3 mg/kg, po by LC-MS/MS analysis; assay type: ADME, organism-based; design: dose 3 mg/kg, route oral; conditions: in vivo; in short: as §1
[4] = Tmax in Sprague-Dawley rat at 3 mg/kg, po by LC-MS/MS analysis; assay type: ADME, organism-based; conditions: in vivo
In short: (§2)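 Oral/nasogastric dosing at 3 mpk in 1.0% CMC/0.25% PS80/0.05% antifoam in purified water. Plasma samples collected and analyzed by LC-MS/MS; parameters reported as mean ± SD, N=2-3.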

Mus musculus [5] = experiment: Antidyslipidemic activity in western-diet fed mouse expressing LDL-receptor (-/-) assessed as decrease in low density lipoprotein level at 10 mg/kg qd for a week administered via gavage by FPLC analysis; assay type: functional; conditions: po
In short: (§3)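 LDLR null male mice, six per group, were dosed by gavage once daily for one week (vehicle 5% Solutol, 5% EtOH, 1% wt/v CMC; 5 mL/kg). Serum was collected by cardiac puncture on day 7 under CO2 anaesthesia. Pooled serum from each treatment group was fractionated by FPLC to quantify VLDL and LDL.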

[6] = Cmax in cynomolgus monkey at 3 mg/kg, po by LC-MS/MS analysis; assay type: ADME, organism-based, Macaca fascicularis; design: dose 3 mg/kg, route oral; conditions: in vivo; in short: as §1
[7] = Terminal half life in cynomolgus monkey at 3 mg/kg, po by LC-MS/MS analysis; assay type: ADME, organism-based, Macaca fascicularis; conditions: in vivo, read-out: beta t1/2 (converted); in short: as §2
[8] = Terminal half life in Sprague-Dawley rat at 3 mg/kg, po by LC-MS/MS analysis; assay type: ADME, organism-based; conditions: in vivo, read-out: beta t1/2 (converted); in short: as §2
[9] = Half life in human at 75 to 600 mg; assay type: ADME, organism-based; conditions: in vivo
In short: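 Healthy subjects (two cohorts of 9) received single oral doses in a double-blind, placebo-controlled, 2-cohort, 3-period dose-escalation study at one site. Doses covered 5 to 600 mg. Half-life was taken as the mean over the 75–600 mg range.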

Mus musculus [10] = experiment: Antidyslipidemic activity in western-diet fed mouse expressing LDL-receptor (-/-) assessed as decrease in triglyceride level at 1 mg/kg qd for a week administered via gavage by FPLC analysis; assay type: functional; conditions: po
[11] = Terminal half life in Sprague-Dawley rat at 1 mg/kg, iv by LC-MS/MS analysis; assay type: ADME, organism-based; conditions: in vivo, read-out: beta t1/2 (converted)
In short: (§4)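 Intravenous dose given in 5% Solutol / 5% EtOH in saline (1 mg/kg rat and dog, 0.91 mpk monkey). Plasma samples collected and analyzed by LC-MS/MS; parameters reported as mean ± SD, N=2-3.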

[12] = Initial plasma concentration in cynomolgus monkey at 0.91 mg/kg, iv by LC-MS/MS analysis; assay type: ADME, organism-based, Macaca fascicularis; in short: as §4
Mus musculus [13] = experiment: Antidyslipidemic activity in western-diet fed mouse expressing LDL-receptor (-/-) assessed as decrease in total cholesterol level at 3 mg/kg qd for a week administered via gavage […]; assay type: functional; conditions: po
In short: (§5)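 Male LDLR null mice, six per group, were gavaged once daily for one week with compound (in situ sodium salt) or vehicle (5% Solutol, 5% EtOH, 1% wt/v CMC) at 5 mL/kg. On day 7 they were bled by cardiac puncture under CO2 anaesthesia. Serum cholesterol and triglycerides were measured enzymatically on a clinical chemistry analyser (mean ± SD, n=6). ED50 was obtained by nonlinear regression.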

Rattus norvegicus [14] = experiment: Antidyslipidemic activity in ZDF rat assessed as VLDL level at 10 mg/kg cotreated with 0.3 mg/kg rosiglitazone for 9 days by FPLC analysis (reference value: 35 mg/dL); assay type: functional, Zucker
Rattus norvegicus [15] = experiment: Antidyslipidemic activity in ZDF rat assessed as HDL level at 10 mg/kg cotreated with 0.3 mg/kg rosiglitazone for 9 days by FPLC analysis (reference value: 48.3 mg/dL); assay type: functional, Zucker
[16] = Clearance in cynomolgus monkey at 0.91 mg/kg, iv by LC-MS/MS analysis; assay type: ADME, organism-based, Macaca fascicularis; conditions: in vivo; in short: as §1
[17] = Volume of distribution at steady state in Sprague-Dawley rat at 1 mg/kg, iv by LC-MS/MS analysis; assay type: ADME, organism-based; conditions: in vivo, read-out: Vdss; in short: as §4
[18] = AUC (0 to 24 hrs) in Sprague-Dawley rat at 3 mg/kg, po by LC-MS/MS analysis; assay type: ADME, organism-based; design: time < 24 hr, dose 3 mg/kg, route oral; conditions: in vivo; in short: as §1
[19] = Terminal half life in cynomolgus monkey at 0.91 mg/kg, iv by LC-MS/MS analysis; assay type: ADME, organism-based, Macaca fascicularis; conditions: in vivo, read-out: beta t1/2 (converted); in short: as §4
Mus musculus [20] = experiment: Antidyslipidemic activity in western-diet fed mouse expressing LDL-receptor (-/-) assessed as decrease in very-low density lipoprotein level at 30 mg/kg qd for a week administered via gavage by FPLC analysis; assay type: functional; conditions: po; in short: as §3
Rattus norvegicus [21] = experiment: Antidyslipidemic activity in ZDF rat assessed as LDL/IgHDL level at 3 mg/kg for 9 days by FPLC analysis (reference value: 17.8 mg/dL); assay type: functional, Zucker
Mus musculus [22] = experiment: Antidyslipidemic activity in western-diet fed mouse expressing LDL-receptor (-/-) assessed as decrease in triglyceride level administered once daily for a week via gavage […]; assay type: functional; conditions: po; in short: as §5
[23] = Fraction unbound in human plasma; assay type: ADME, cell-free
[24] = Initial plasma concentration in beagle dog at 1 mg/kg, iv by LC-MS/MS analysis; assay type: ADME, organism-based, Canis lupus familiaris; in short: as §4
Rattus norvegicus [25] = experiment: Antidyslipidemic activity in ZDF rat assessed as LDL/IgHDL level at 10 mg/kg for 9 days by FPLC analysis (reference value: 17.8 mg/dL); assay type: functional, Zucker
[26] = AUC (0 to 24 hrs) in cynomolgus monkey at 0.91 mg/kg, iv by LC-MS/MS analysis; assay type: ADME, organism-based, Macaca fascicularis; design: dose 0.91 mg/kg, time < 24 hr, route intravenous; conditions: in vivo; in short: as §1

Cn1cc(C(=O)O)c2ccc(N3CCC(OCc4c(-c5c(Cl)cccc5Cl)noc4C4CC4)CC3)cc21 [TERN-101]
AUC(0-t) at 24 h [1]: 1780 ng·h/mL | Activity (Rattus norvegicus [2]): 94 mg/dL | Cmax [3]: 130 ng/mL | Tmax [4]: 1.08 h | inhibition in vivo at 10 mg/kg (Mus musculus [5]): 50% | Cmax [6]: 221 ng/mL | half-life [7]: 9 h | half-life [8]: 2 h | half-life [9]: 16.9 h | inhibition in vivo at 1 mg/kg (Mus musculus [10]): 25% | half-life [11]: 2 h | C0 [12]: 4220 ng/mL | inhibition in vivo at 3 mg/kg (Mus musculus [13]): 57% | Activity (Rattus norvegicus [14]): 8.5 mg/dL | Activity (Rattus norvegicus [15]): 95 mg/dL | clearance [16]: 6 mL/min/kg | Vd [17]: 1.24 L/kg | AUC(0-t) at 24 h [18]: 365 ng·h/mL | half-life [19]: 5 h | inhibition in vivo at 30 mg/kg (Mus musculus [20]): 98% | Activity (Rattus norvegicus [21]): 10.8 mg/dL | ED50 (Mus musculus [22]): 3.4 mg/kg | fraction unbound [23]: 0.032 | C0 [24]: 1180 ng/mL | Activity (Rattus norvegicus [25]): 12.5 mg/dL | AUC(0-t) at 24 h [26]: 2300 ng·h/mL
